# Measured values collected from several papers.
# Compare with care: the assays were run in different laboratories.
# Organism: Severe acute respiratory syndrome coronavirus 2
SMILES,assay,test system,setting,IC50
CN(C)CCCN1c2ccccc2Sc2ccc(Cl)cc21,"viral replication, inhibitor",A549-ACE2,,2.24 µM
CC(C)N1CCN(c2ccc(OCC3COC(Cn4cncn4)(c4ccc(Cl)cc4Cl)O3)cc2)CC1 (stereo not drawn),"viral replication, inhibitor",Vero C1008,,11.9 µM
COc1cccc2c1CCCC2CCCN1CCN(C2CCCCC2)CC1 (stereo not drawn),"viral replication, inhibitor",A549-ACE2,,0.407 µM
CCc1nc(C(N)=O)c(Nc2ccc(N3CCC(N4CCN(C)CC4)CC3)c(OC)c2)nc1NC1CCOCC1,"viral replication, inhibitor",Huh-7,,0.255 µM
Nc1nc(S)[nH]c(=S)c1C(=O)Nc1ccc(Cl)cc1,viral replication,Vero C1008,72 h,289 µM
COc1cc2c(cc1OC)CN(CCc1ccc(NC(=O)c3cccc4c(=O)c5cccc(OC)c5[nH]c34)cc1)CC2,viral replication,Vero C1008,,0.575 µM
COc1c(C)c2c(c(O)c1C/C=C(\C)CCC(=O)OCCN1CCOCC1)C(=O)OC2,"viral replication, inhibitor",Calu-3,40 h,2.15 µM
CC(C)c1nc(CN(C)C(=O)N[C@H](C(=O)N[C@@H](Cc2ccccc2)C[C@H](O)[C@H](Cc2ccccc2)NC(=O)OCc2cncs2)C(C)C)cs1,"viral replication, inhibitor",Vero C1008,,11.7 to 19.9 µM
Fc1ccc([C@@H]2CCNC[C@H]2COc2ccc3c(c2)OCO3)cc1,viral replication,Vero C1008,,3.55 µM
COC(=O)c1ccc2c(c1)NC(=O)/C2=C(\Nc1ccc(N(C)C(=O)CN2CCN(C)CC2)cc1)c1ccccc1,"viral replication, inhibitor",Huh-7,,> 2 µM
CCN(CC)CCOc1ccc2c(c1)C(=O)c1cc(OCCN(CC)CC)ccc1-2,"viral replication, inhibitor",Vero,24 h,79.2 µM
CC(C)(C)CC(C)(C)c1ccc(O)c(Cc2ccc(Cl)cc2Cl)c1,"viral replication, inhibitor",Calu-3,40 h,3.26 µM
CCCCCCCCCC(=O)N[C@@H](Cc1c[nH]c2ccccc12)C(=O)N[C@H](CC(N)=O)C(=O)N[C@@H](CC(=O)O)C(=O)N[C@@H]1C(=O)NCC(=O)N[C@@H](CCCN)C(=O)N[C@@H](CC(=O)O)C(=O)N[C@H](C)C(=O)N[C@@H](CC(=O)O)C(=O)NCC(=O)N[C@H](CO)C(=O)N[C@@H]([C@H](C)CC(=O)O)C(=O)N[C@@H](CC(=O)c2ccccc2N)C(=O)O[C@@H]1C,"viral replication, inhibitor",Vero,24 h,> 0.4 µg/mL
Nc1nc2nc[nH]c2c(=S)[nH]1,"viral replication, inhibitor",Huh-7,,0.178 µM
CCOP(=O)(OCC)N1C/C(=C\c2ccc(F)cc2)C(=O)C2(C1)C(c1ccc(F)cc1)CN(C)C21C(=O)Nc2ccc(Cl)cc21 (stereo not drawn),"viral replication, inhibitor",Vero C1008,72 h,13.5 µM
Nc1nc(S[C@@H]2O[C@H](CO)[C@H](O)[C@H](O)[C@H]2O)[nH]c(=S)c1C(=O)Nc1ccc(Cl)cc1,viral replication,Vero C1008,72 h,15.4 µM
CCN(CC)CCOc1ccc(C(O)(Cc2ccc(Cl)cc2)c2ccc(C)cc2)cc1 (stereo not drawn),"viral replication, inhibitor",Vero C1008,,4.68 µM
CN(C)CCC=C1c2ccccc2CCc2ccccc21,"viral replication, inhibitor",A549-ACE2,,0.871 µM
NC(=O)c1ncn([C@@H]2O[C@H](CO)[C@@H](O)[C@H]2O)n1,"viral replication, inhibitor",Vero C1008,,> 10 µM
CC(C)[N+]1(C)[C@@H]2CC[C@H]1C[C@@H](OC(=O)C(CO)c1ccccc1)C2 (stereo partly drawn),"viral replication, inhibitor",Huh-7,,0.056 µM
Nc1c2ccccc2nc2ccccc12,"viral replication, inhibitor",Calu-3,40 h,4.44 µM
CC(=O)OC[C@H]1O[C@@H](Sc2nc(N)c(C(=O)Nc3ccccc3)c(=S)[nH]2)[C@H](OC(C)=O)[C@@H](OC(C)=O)[C@@H]1OC(C)=O,viral replication,Vero C1008,72 h,126 µM
COCCCC/C(=N\OCCN)c1ccc(C(F)(F)F)cc1,"viral replication, inhibitor",A549-ACE2,,2.09 µM
OC(c1cc(C(F)(F)F)nc2c(C(F)(F)F)cccc12)C1CCCCN1 (stereo not drawn),"viral replication, inhibitor",Vero C1008,,7.11 µM
COC(=O)Nc1nc2ccc(C(=O)c3ccccc3)cc2[nH]1,"viral replication, inhibitor",Vero C1008,,0.25 to 1.2 µM
CCCC(CCC)C(=O)O,"viral replication, inhibitor",Huh-7,,> 2 µM
CCCCCCCCCCCCCCCC(=O)N[C@H]1C[C@@H](O)[C@@H](O)NC(=O)[C@@H]2[C@@H](O)[C@@H](C)CN2C(=O)[C@H]([C@@H](C)O)NC(=O)[C@H]([C@H](O)[C@@H](O)c2ccc(O)cc2)NC(=O)[C@@H]2C[C@@H](O)CN2C(=O)[C@H]([C@@H](C)O)NC1=O,"viral replication, inhibitor",Vero,24 h,1.3 µg/mL
CCOP(=O)(OCC)N1C/C(=C\c2ccccc2)C(=O)C2(C1)C(c1ccccc1)CN(C)C21C(=O)Nc2ccc(Cl)cc21 (stereo not drawn),"viral replication, inhibitor",Vero C1008,72 h,10.4 µM
CC(C)(C)OC(=O)N[C@H]1CCCCC/C=C\[C@@H]2C[C@@]2(C(=O)NS(=O)(=O)C2CC2)NC(=O)[C@@H]2C[C@@H](OC(=O)N3Cc4cccc(F)c4C3)CN2C1=O,viral replication,HEK-293T,,> 50 µM
C[C@@H]1O[C@@H](O[C@H]2C[C@@H](O)[C@]3(CO)[C@H]4[C@H](O)C[C@]5(C)[C@@H](C6=CC(=O)OC6)CC[C@]5(O)[C@@H]4CC[C@]3(O)C2)[C@H](O)[C@H](O)[C@H]1O,"viral replication, inhibitor",Vero C1008,,0.03 µM
CC(C)C(=O)OCC(=O)[C@@]12O[C@H](C3CCCCC3)O[C@@H]1C[C@H]1[C@@H]3CCC4=CC(=O)C=C[C@]4(C)[C@H]3[C@@H](O)C[C@@]12C,viral replication,VeroE6/TMPRSS2,,8 µM
CCN(CC)CCCC(C)Nc1ccnc2cc(Cl)ccc12 (stereo not drawn),"viral replication, inhibitor",Vero C1008,,1.38 µM
CC(Nc1nc(N2CCNCC2)nc2ccccc12)c1ccccc1N (stereo not drawn),"viral entry, inhibitor",,pseudovirus,35.5 µM
COc1cccc2c1C(=O)c1c(O)c3c(c(O)c1C2=O)C[C@@](O)(C(C)=O)C[C@@H]3O[C@H]1C[C@H](N)[C@H](O)[C@H](C)O1,"viral replication, inhibitor",Calu-3,40 h,1.23 µM
CC(=O)OC[C@H]1O[C@@H](Sc2nc(N)c(C(=O)Nc3ccc(Cl)cc3)c(=S)[nH]2)[C@H](OC(C)=O)[C@@H](OC(C)=O)[C@@H]1OC(C)=O,viral replication,Vero C1008,72 h,77.4 µM
CC(CN1c2ccccc2Sc2ccccc21)N(C)C (stereo not drawn),"viral replication, inhibitor",Vero C1008,,9.21 µM
C=C[C@@H]1C[C@]1(NC(=O)[C@@H]1C[C@@H](Oc2ncc(OC)c3ccc(Cl)cc23)CN1C(=O)[C@@H](NC(=O)OC(C)(C)C)C(C)(C)C)C(=O)NS(=O)(=O)C1CC1,viral replication,HEK-293T,,48.4 µM
CCN(C)C(=O)Oc1cccc([C@H](C)N(C)C)c1,"viral replication, inhibitor",Huh-7,,> 2 µM
Nc1nc(S[C@@H]2O[C@H](CO)[C@@H](O)[C@H](O)[C@H]2O)[nH]c(=S)c1C(=O)Nc1ccccc1,viral replication,Vero C1008,72 h,47.8 µM
CCCCCOc1ccc(-c2ccc(-c3ccc(C(=O)N[C@H]4C[C@@H](O)[C@@H](O)NC(=O)[C@@H]5[C@@H](O)[C@@H](C)CN5C(=O)[C@H]([C@@H](C)O)NC(=O)[C@H]([C@H](O)[C@@H](O)c5ccc(O)cc5)NC(=O)[C@@H]5C[C@@H](O)CN5C(=O)[C@H]([C@@H](C)O)NC4=O)cc3)cc2)cc1,"viral replication, inhibitor",Vero,24 h,5.4 µg/mL
CCN(CC)CCOc1ccc(C(O)(Cc2ccc(Cl)cc2)c2ccc(C)cc2)cc1 (stereo not drawn),viral replication,Vero C1008,,0.759 µM
CCN(CC)CCNC(=O)c1cc(Cl)c(N)cc1OC,"viral replication, inhibitor",Huh-7,,0.468 µM
CC[C@H](C)[C@H]1C(=O)N2CCC[C@H]2C(=O)O[C@H](C(C)(C)C)C[C@@H](C)C[C@H](O)[C@H](C)C2=N[C@@H](CCC(=O)N[C@@H](Cc3ccc(OC)cc3)C(=O)N(C)[C@@H](C)C(=O)N1C)CS2,"viral replication, inhibitor",Vero C1008,,0.17 µM
CCC(CC)COC(=O)[C@H](C)N[P@](=O)(OC[C@H]1O[C@@](C#N)(c2ccc3c(N)ncnn23)[C@H](O)[C@@H]1O)Oc1ccccc1,"plaque formation, inhibitor",Vero C1008,,0.19 µM
Cc1ccc(NC(=O)c2c(N)nc(S[C@@H]3O[C@H](CO)[C@H](O)[C@H](O)[C@H]3O)[nH]c2=S)cc1,viral replication,Vero C1008,72 h,34 µM
CCC(CC)COC(=O)[C@H](C)N[P@](=O)(OC[C@H]1O[C@@](C#N)(c2ccc3c(N)ncnn23)[C@H](O)[C@@H]1O)Oc1ccccc1,"viral replication, inhibitor",Calu-3,40 h,0.389 µM
COc1cc2c(cc1OC)C(=O)C(CC1CCN(Cc3ccccc3)CC1)C2 (stereo not drawn),"viral replication, inhibitor",A549-ACE2,,7.76 µM
CCN(CC)CCS(=O)(=O)[C@@H]1CCN2C(=O)c3coc(n3)CC(=O)C[C@H](O)/C=C(C)/C=C/CNC(=O)/C=C/[C@@H](C)[C@@H](C(C)C)OC(=O)[C@@H]12,"viral replication, inhibitor",Huh-7,,> 2 µM
